Measurements taken from publication PMC6923801 (Journal of medicinal chemistry, 2019).

Key:
mouse GPR68 = mouse GPR68 (Mus musculus, UniProt Q8BFQ3); assay: GloSensor cAMP assay at mouse GPR68; format: cell-based; settings: for Δ: difference of Log(αβ/KB) at mouse GPR68 from the corresponding values at human GPR68
Outline: (§1)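 HEK293T cells were transiently transfected with receptor and GloSensor cAMP plasmids, overnight (16–20 h). Cells were plated on poly-L-Lys in DMEM + 1% dFBS for 6–24 h, then loaded with 3.5 mM luciferin (HBSS, 20 mM TAPS, pH 8.40) for 1 h at 37 °C. Drug was applied in Ca/Mg-free HBSS pH buffers (MES 5.60–6.70, HEPES 6.80–8.20, TAPS 8.30–8.60) with 10 μM Ro 20-1724. Luminescence was read at 20–30 min.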

GPR65 [1] = target: T1, GPR65 (Homo sapiens, UniProt Q8IYL9); settings: cited from earlier work
T1 sequence (Q8IYL9 whole entry): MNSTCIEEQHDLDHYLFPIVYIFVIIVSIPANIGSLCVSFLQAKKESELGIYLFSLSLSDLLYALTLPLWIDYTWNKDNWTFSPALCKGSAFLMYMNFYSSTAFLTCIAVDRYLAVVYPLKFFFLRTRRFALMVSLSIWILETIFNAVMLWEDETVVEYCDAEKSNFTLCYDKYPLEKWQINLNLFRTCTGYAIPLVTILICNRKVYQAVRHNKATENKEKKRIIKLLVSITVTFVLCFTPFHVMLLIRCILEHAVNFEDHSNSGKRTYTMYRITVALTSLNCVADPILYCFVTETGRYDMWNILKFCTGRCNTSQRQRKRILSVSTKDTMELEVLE

GPR4 [2] = target: T2, GPR4 (Homo sapiens, UniProt P46093); settings: cited from earlier work
T2 sequence (P46093 whole entry): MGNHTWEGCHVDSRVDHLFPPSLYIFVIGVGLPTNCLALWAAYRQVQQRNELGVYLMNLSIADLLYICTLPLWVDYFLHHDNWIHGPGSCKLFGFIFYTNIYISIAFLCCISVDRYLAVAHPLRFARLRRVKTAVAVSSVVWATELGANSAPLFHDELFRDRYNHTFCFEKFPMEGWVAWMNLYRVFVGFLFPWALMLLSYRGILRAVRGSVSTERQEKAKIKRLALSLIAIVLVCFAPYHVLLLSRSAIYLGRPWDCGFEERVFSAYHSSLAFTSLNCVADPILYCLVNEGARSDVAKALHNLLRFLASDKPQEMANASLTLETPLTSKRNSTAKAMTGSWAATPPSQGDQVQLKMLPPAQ

human GPR68 = human GPR68 (Homo sapiens, UniProt Q15743); assay: GloSensor cAMP assay, proton-mediated Gs-cAMP production at human GPR68; format: cell-based; settings: for Δ: difference of Log(αβ/KB) from that of 1; for Δ / −Log (KB) / Log (αβ/KB) / fold increased allosteric activity (log(αβ/KB)) compared to 1: human GPR68; for Log (α): affinity cooperativity; for Log (α) / Log (β): human GPR68, HEK293T, Gs-cAMP; for Log (α) / −Log (KB) / Log (αβ/KB) / Log (β): mean ± SEM; for −Log (KB): allosteric binding affinity from functional assay; for Log (αβ/KB): allosteric index; for Log (β): efficacy cooperativity; for PAM activity at GPR68: inactive analogues
Sequence of human GPR68 (Q15743 whole entry): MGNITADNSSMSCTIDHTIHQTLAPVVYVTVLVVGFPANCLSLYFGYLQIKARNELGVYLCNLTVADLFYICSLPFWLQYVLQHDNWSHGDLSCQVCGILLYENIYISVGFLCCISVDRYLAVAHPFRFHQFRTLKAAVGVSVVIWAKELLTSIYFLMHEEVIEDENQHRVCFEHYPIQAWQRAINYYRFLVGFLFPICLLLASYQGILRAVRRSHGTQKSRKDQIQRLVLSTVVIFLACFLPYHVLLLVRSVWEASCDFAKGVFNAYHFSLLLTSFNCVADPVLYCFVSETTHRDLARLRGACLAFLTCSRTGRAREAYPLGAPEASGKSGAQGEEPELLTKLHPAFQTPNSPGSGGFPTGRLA
Outline: as §1

[3] = tested on: 48 common GPCRs, ion channels, and transporters; assay: Radioligand binding panel of 48 common drug targets
Outline: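 Binding profiling was done by the NIMH PDSP. Targets were first tested at 10 μM in quadruplicate. pKi values were determined for targets with ≥50% inhibition, from at least three independent assays, each in triplicate.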

[4] = tested on: human GPCRome (318 GPCRs); assay: PRESTO-Tango GPCRome off-target agonist screen; format: cell-based; settings: 1 μM
Outline: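 HTLA cells were plated in DMEM + 2% dFBS overnight, then transfected overnight with receptor Tango constructs (15 ng/well) by in-plate PEI. Test compound was added without medium change and left overnight. Bright-Glo luminescence was read after 20 min at room temperature and expressed as fold of basal, using quadruplicate basal and sample wells. Controls were D2 with 100 nM quinpirole and untransfected cells.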

5-HT2B receptors = 5-HT2B receptors (Homo sapiens, UniProt P41595); assay: Calcium release functional assay at 5-HT2B receptors; format: cell-based
Sequence of 5-HT2B receptors (P41595 whole entry): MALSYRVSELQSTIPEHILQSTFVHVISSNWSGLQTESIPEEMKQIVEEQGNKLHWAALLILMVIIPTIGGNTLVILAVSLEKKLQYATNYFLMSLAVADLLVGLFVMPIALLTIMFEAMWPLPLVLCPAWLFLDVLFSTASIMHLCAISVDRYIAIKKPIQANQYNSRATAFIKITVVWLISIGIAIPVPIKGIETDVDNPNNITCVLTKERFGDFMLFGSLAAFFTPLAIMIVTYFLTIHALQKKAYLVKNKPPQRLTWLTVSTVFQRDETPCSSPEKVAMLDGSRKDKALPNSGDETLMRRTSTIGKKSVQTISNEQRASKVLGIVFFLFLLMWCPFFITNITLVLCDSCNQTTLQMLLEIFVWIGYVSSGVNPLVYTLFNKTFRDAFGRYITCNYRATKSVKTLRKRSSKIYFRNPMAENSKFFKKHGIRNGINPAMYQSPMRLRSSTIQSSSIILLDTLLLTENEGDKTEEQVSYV
Outline: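 HEK293 cells stably expressing 5-HT2B were plated in DMEM with 1% dFBS overnight (16–20 h). They were loaded with Fluo-4 Direct dye for 1 h at 37 °C in HBSS with 20 mM HEPES and 2.5 mM probenecid, pH 7.40. Drug dilutions contained 1 mg/mL BSA and 0.1 mg/mL ascorbic acid. Fluorescence was read 1/s for 2 min, with 10 s baseline. Read-out was peak fold of basal within the first minute.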

GPR4 [5] = target: T2, GPR4; assay: GloSensor cAMP assay at GPR4; format: cell-based; settings: proton concentration-response with increasing modulator
Outline: as §1

MT1 receptor = MT1 receptor (Homo sapiens, UniProt P48039); assay: Tango arrestin recruitment concentration response, MT1; format: cell-based
Sequence of MT1 receptor (P48039 whole entry): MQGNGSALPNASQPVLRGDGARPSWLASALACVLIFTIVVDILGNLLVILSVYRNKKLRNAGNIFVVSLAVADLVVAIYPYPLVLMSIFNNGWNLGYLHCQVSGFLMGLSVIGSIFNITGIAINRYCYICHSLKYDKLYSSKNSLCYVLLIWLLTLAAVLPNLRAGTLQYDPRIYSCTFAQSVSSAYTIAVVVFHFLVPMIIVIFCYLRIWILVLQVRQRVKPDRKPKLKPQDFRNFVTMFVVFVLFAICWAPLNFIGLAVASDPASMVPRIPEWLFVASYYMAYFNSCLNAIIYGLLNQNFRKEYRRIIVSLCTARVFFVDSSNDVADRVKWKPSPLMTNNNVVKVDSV
Outline: (§2)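 HTLA cells were transfected overnight with receptor DNA in DMEM + 10% FBS, then plated on poly-L-Lys in DMEM + 1% dFBS. Test compound was added 6 h later and incubated overnight (16–20 h). After removal of medium, Bright-Glo reagent was added and luminescence counted.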

GPR65 [6] = target: T1, GPR65; assay: GloSensor cAMP assay at GPR65; format: cell-based; settings: proton concentration-response with increasing modulator
Outline: as §1

[7] = Mouse pharmacokinetic study; format: in vivo; settings: mice, single 25 mg/kg IP
Outline: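 Nine male Swiss Albino mice received one intraperitoneal dose of 25 mg/kg. Vehicle was 5% N-methyl-2-pyrrolidone, 5% Solutol HS-15 and 90% normal saline. Plasma and brain were sampled at 0.5, 1.0 and 2.0 h. Concentrations are averages of three mice per time point ± SEM.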

[8] = target: atypical chemokine receptor 3 (ACKR3) (Homo sapiens, UniProt P25106); assay: Tango arrestin recruitment concentration response, ACKR3; format: cell-based
Sequence of atypical chemokine receptor 3 (ACKR3) (P25106 whole entry): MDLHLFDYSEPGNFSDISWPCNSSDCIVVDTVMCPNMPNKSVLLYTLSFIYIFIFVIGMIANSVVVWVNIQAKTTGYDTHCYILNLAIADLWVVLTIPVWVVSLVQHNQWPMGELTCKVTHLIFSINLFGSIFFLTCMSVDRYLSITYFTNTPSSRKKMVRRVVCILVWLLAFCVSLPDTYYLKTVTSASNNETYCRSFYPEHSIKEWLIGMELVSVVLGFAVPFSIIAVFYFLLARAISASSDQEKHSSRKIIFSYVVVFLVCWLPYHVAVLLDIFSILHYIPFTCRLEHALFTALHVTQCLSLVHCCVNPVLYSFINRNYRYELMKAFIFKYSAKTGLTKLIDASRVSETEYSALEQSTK
Outline: as §2

Sequence of mouse GPR68 (Q8BFQ3 whole entry): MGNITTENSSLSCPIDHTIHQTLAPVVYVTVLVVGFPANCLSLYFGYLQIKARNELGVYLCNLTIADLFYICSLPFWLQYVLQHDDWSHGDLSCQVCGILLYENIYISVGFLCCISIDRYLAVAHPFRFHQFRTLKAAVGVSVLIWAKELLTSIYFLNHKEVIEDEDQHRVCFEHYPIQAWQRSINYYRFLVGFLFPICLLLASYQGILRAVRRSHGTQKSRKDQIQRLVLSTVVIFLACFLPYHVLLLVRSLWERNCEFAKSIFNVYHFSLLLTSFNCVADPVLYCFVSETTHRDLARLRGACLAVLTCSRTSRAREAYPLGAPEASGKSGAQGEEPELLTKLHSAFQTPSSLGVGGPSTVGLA

SMILES | Kb (mouse GPR68) [µM] | Δ (mouse GPR68) | Kb (human GPR68) [µM] | Δ (human GPR68) | binding affinity to common drug targets [3] | Log (α) (human GPR68) | −Log (KB) (human GPR68) | Log (αβ/KB) (human GPR68) | Log (β) (human GPR68) | PAM activity at GPR68 (human GPR68) | agonist activity at 5-HT2B receptors (5-HT2B receptors) | fold increased allosteric activity (log(αβ/KB)) compared to 1 (human GPR68) | agonist type at ACKR3 [8] | off-target agonist activity at human GPCRome [4] | PAM activity at GPR4 (GPR4 [5]) | PAM activity at GPR65 (GPR65 [6]) | also measured
Nc1nc(NCc2ccccc2)nc(-c2ccccc2CO)n1 [Compound 1] | 74.1 | −0.34 | 44.7 | 0.00 | – | – | – | – | – | – | – | – | – | – | – | – | activity at GPR65 (GPR65 [1]): no activity; activity at GPR4 (GPR4 [2]): no activity
CN(C)c1nc(NCc2ccccc2)nc(-c2ccccc2CO)n1 [Compound 7, (2-(4-(Benzylamino)-6-(dimethylamino)-1,3,5-triazin-2-yl)-phenyl)methanol] | – | – | – | Inactive | minimal binding affinities | Inactive | Inactive | Inactive | Inactive | do not show PAM activity | – | – | – | no off-target agonist activity | – | – | –
CC(=O)c1cccc(-c2nc(N)nc(NCc3ccccc3)n2)c1 [Compound 21, 1-(3-(4-Amino-6-(benzylamino)-1,3,5-triazin-2-yl)phenyl)ethan-1-one] | – | – | – | Inactive | minimal binding affinities | Inactive | Inactive | Inactive | Inactive | do not show PAM activity | – | – | – | no off-target agonist activity | – | – | –

The next lines start with results.

Kb (mouse GPR68) [µM] | Δ (mouse GPR68) | Kb (human GPR68) [µM] | Δ (human GPR68) | binding affinity to common drug targets [3] | Log (α) (human GPR68) | −Log (KB) (human GPR68) | Log (αβ/KB) (human GPR68) | Log (β) (human GPR68) | PAM activity at GPR68 (human GPR68) | agonist activity at 5-HT2B receptors (5-HT2B receptors) | fold increased allosteric activity (log(αβ/KB)) compared to 1 (human GPR68) | agonist type at ACKR3 [8] | SMILES | off-target agonist activity at human GPCRome [4] | PAM activity at GPR4 (GPR4 [5]) | PAM activity at GPR65 (GPR65 [6]) | also measured
7.59 | – | 1.41 | 1.52 | – | – | – | – | – | – | no agonist activity | 33 fold | – | Nc1nc(NCc2ccc(Oc3ccccc3)cc2)nc(-c2c(F)cccc2CO)n1 [Compound 71, (2-(4-Amino-6-((4-phenoxybenzyl)amino)-1,3,5-triazin-2-yl)-3-fluorophenyl)methanol] | agonist activity only at the MT1 and MT2 receptors | no PAM activity | weak potentiation of proton activity at GPR65 only at high concentrations | agonist type at MT1 (MT1 receptor): weak full agonist; bioavailability [7]: bioavailable; blood-brain barrier penetration [7]: can readily cross the BBB; clinical signs [7]: no clinical signs observed; time high exposure levels in plasma and brain were maintained [7]: 2 h
19.1 | −0.34 | 7.24 | 0.95 | – | – | – | – | – | – | no agonist activity | approximately 10 fold | full agonist activities | Nc1nc(NCCc2ccccc2)nc(-c2cc(Cl)ccc2CO)n1 [Compound 77, (2-(4-Amino-6-(phenethylamino)-1,3,5-triazin-2-yl)-4-chlorophenyl)methanol] | agonist activity at an atypical chemokine receptor 3 (ACKR3) | no effect or weak activity only at high concentrations | no effect or weak activity only at high concentrations | –
13.8 | −0.40 | 4.47 | 1.07 | – | – | – | – | – | – | no agonist activity | approximately 10 fold | full agonist activities | Nc1nc(NCCCc2ccccc2)nc(-c2cc(Cl)ccc2CO)n1 [Compound 78, (2-(4-Amino-6-((3-phenylpropyl)amino)-1,3,5-triazin-2-yl)-4-chlorophenyl)methanol] | agonist activity at an atypical chemokine receptor 3 (ACKR3) | no effect or weak activity only at high concentrations | no effect or weak activity only at high concentrations | –
